Key:
[1] = target: T1, Kappa-type opioid receptor (Homo sapiens, UniProt P41145); test: Effective concentration for activation of human Opioid receptor kappa 1 expressed in chinese hamster ovary cells to enhance [35S]GTP-gamma-S, binding; type: functional, cell-based
In short: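 EC50 for human κ-opioid receptor activation, read as enhancement of [35S]GTPγS binding. Mean of at least three independent experiments, each run in duplicate.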

[2] = target: T1, Kappa-type opioid receptor; test: Activation of human Opioid receptor kappa 1 expressed in chinese hamster ovary cells to enhance [35S]GTP-gamma-S, binding compared to U50,488H; type: functional, cell-based
In short: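 Agonist efficacy at human κ-opioid receptor, read as enhancement of [35S]GTPγS binding and expressed as % of the maximal response to U50,488H. Mean of at least three independent experiments, each run in duplicate.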

[3] = target: T1, Kappa-type opioid receptor; test: Inhibition of [3H]diprenorphine binding to human Opioid receptor kappa 1 expressed in chinese hamster ovary cells; type: cell-based, CHO
In short: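 Ki from inhibition of [3H]diprenorphine binding to human κ-opioid receptor. Mean of at least three independent experiments, each run in duplicate.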

T1 sequence (P41145 whole entry): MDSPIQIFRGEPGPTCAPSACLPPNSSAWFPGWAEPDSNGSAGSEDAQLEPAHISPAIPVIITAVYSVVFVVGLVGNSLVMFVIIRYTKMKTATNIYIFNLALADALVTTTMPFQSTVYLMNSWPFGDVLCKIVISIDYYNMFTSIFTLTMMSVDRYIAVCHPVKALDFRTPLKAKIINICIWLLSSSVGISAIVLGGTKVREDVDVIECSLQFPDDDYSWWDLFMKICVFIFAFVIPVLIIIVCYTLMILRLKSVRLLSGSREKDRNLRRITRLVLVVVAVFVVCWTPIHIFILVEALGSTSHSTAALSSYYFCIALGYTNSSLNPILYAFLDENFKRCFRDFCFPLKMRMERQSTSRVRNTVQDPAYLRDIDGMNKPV

SMILES	EC50 [1] [nM]	Efficacy [2] [%]	Ki [3] [nM]
C=CCO[C@H]1C[C@@H](C(=O)OC)[C@]2(C)CCC3C(=O)O[C@H](c4ccoc4)C[C@]3(C)[C@H]2C1=O (stereo partly drawn)	145	106	60.1
CCCC(=O)O[C@H]1C[C@@H](C(=O)OC)[C@]2(C)CC[C@H]3C(=O)O[C@H](c4ccoc4)C[C@]3(C)[C@H]2C1=O	9.9	97	4.9
COC(=O)[C@@H]1C[C@H](OC(=O)[C@H](C)N)C(=O)[C@H]2[C@@]1(C)CC[C@H]1C(=O)O[C@H](c3ccoc3)C[C@]21C	–	–	> 10000
COC(=O)[C@@H]1C[C@H](OC)C(=O)[C@H]2[C@@]1(C)CC[C@H]1C(=O)O[C@H](c3ccoc3)C[C@]21C	389	98	220
COC(=O)[C@@H]1C[C@H](OC(N)=O)C(=O)[C@H]2[C@@]1(C)CC[C@H]1C(=O)O[C@H](c3ccoc3)C[C@]21C	6.2	99	3.2
CNC(=O)O[C@H]1C[C@@H](C(=O)OC)[C@]2(C)CC[C@H]3C(=O)O[C@H](c4ccoc4)C[C@]3(C)[C@H]2C1=O	201	81	83
CCNC(=O)O[C@H]1C[C@@H](C(=O)OC)[C@]2(C)CC[C@H]3C(=O)O[C@H](c4ccoc4)C[C@]3(C)[C@H]2C1=O	> 1000	–	462
CCN[C@@H]1C[C@@H](C(=O)OC)[C@]2(C)CC[C@H]3C(=O)O[C@H](c4ccoc4)C[C@]3(C)[C@H]2C1=O	68.9	–	28.9
COC(=O)[C@@H]1C[C@H](OC(=O)CNC(C)=O)C(=O)[C@H]2[C@@]1(C)CC[C@H]1C(=O)O[C@H](c3ccoc3)C[C@]21C	–	–	> 10000
CCC(=O)O[C@H]1C[C@@H](C(=O)OC)[C@]2(C)CC[C@H]3C(=O)O[C@H](c4ccoc4)C[C@]3(C)[C@H]2C1=O	20.4	94	7.2
COC(=O)[C@@H]1C[C@H](OCc2ccccc2)C(=O)[C@H]2[C@@]1(C)CCC1C(=O)O[C@H](c3ccoc3)C[C@@]12C (stereo partly drawn)	161	–	75.7
COC(=O)[C@@H]1C[C@H](OC(=O)CN(C)C)C(=O)[C@H]2[C@@]1(C)CC[C@H]1C(=O)O[C@H](c3ccoc3)C[C@]21C	–	–	> 10000
CN[C@@H]1C[C@@H](C(=O)OC)[C@]2(C)CC[C@H]3C(=O)O[C@H](c4ccoc4)C[C@]3(C)[C@H]2C1=O	–	–	> 10000
CCO[C@H]1C[C@@H](C(=O)OC)[C@]2(C)CC[C@H]3C(=O)O[C@H](c4ccoc4)C[C@]3(C)[C@H]2C1=O	–	103	–
CCCCO[C@H]1C[C@@H](C(=O)OC)[C@]2(C)CCC3C(=O)O[C@H](c4ccoc4)C[C@]3(C)[C@H]2C1=O (stereo partly drawn)	104	–	35.8
CCCO[C@H]1C[C@@H](C(=O)OC)[C@]2(C)CC[C@H]3C(=O)O[C@H](c4ccoc4)C[C@]3(C)[C@H]2C1=O [SALVINORIN A PROPYL ETHER]	67.4	100	28.7
COC(=O)[C@@H]1C[C@@H](N(C)C)C(=O)[C@H]2[C@@]1(C)CC[C@H]1C(=O)O[C@H](c3ccoc3)C[C@]21C	343	105	90.9
COC(=O)[C@@H]1C[C@H](O)C(=O)[C@H]2[C@@]1(C)CC[C@H]1C(=O)O[C@H](c3ccoc3)C[C@]21C	–	98	–

— ChEMBL document CHEMBL1145271 (Bioorg Med Chem Lett, 2005)
